Results reported in ChEMBL document CHEMBL5046273, “Development of a Novel, Small-Molecule Brain-Penetrant Histone Deacetylase Inhibitor That Enhances Spatial Memory Formation in Mice” (J Med Chem, 2022).
Calls of active or inactive are those of the source. The calls are words filed in the database; no cut-off is given here.

Assays:
Histone deacetylase 1 = Histone deacetylase 1 (Homo sapiens, UniProt Q13547); experiment: Inhibition of HDAC1 in human DU-145 cells assessed as increase in histone H3 acetylation after 24 hrs by immunofluorescence microscopy; format: cell-based
[1] = target: Histone deacetylase (Homo sapiens) (UniProt Q13547+O15379+Q9UBN7+Q92769+Q9UQL6+Q8WUI4+Q9BY41+Q96DB2+P56524+Q9UKV0+Q969S8); conditions: DU-145, dose 10.0 nM, time 24.0 hrs
[2] = Toxicity in ip dosed BALB/c mouse assessed as maximum tolerated dose measured after 2 weeks; format: organism-based; conditions: BALB/c, in vivo
In short: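 Healthy BALB/c mice, compound in 20% DMSO/saline, single i.p. dose. One mouse each at 200, 100 and 50 mg/kg, then 25, 12.5 and 6.25 mg/kg if needed, repeated until a tolerated dose was found. Last test repeated once. Mice weighed daily for 8 days; euthanized at >20% weight loss or overt toxicity. Morbidity/mortality followed over 2 weeks; triplicate experiments.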

DU-145 = experiment: Cytotoxicity against human DU-145 cells assessed as reduction in cell viability at 5 to 10 nM incubated for 48 hrs by MTT assay; format: functional, cell-based; conditions: dose 5-10 nM
In short: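 DU145 cells in DMEM with 10% FBS were seeded at 14 000 cells/well and allowed to adhere for 24 h. Test agents were diluted from 10 mM DMSO stocks (100, 50, 25 µM; 10, 5, 1.25 nM) and applied in triplicate for 48 h at 37 °C, 5% CO2, with DMSO as vehicle. Read-out was 250 µg/mL MTT for 4 h, DMSO solubilization, and A570 with 690 nm reference. Values normalized to DMSO.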

Histone deacetylase 2 [3] = target: T1, Histone deacetylase 2 (Homo sapiens, UniProt Q92769); experiment: Inhibition of recombinant human full-length HDAC2 preincubated for 20 mins with DTT followed by enzyme addition and measured after 10 mins by Glo-luminescence assay
In short: (§1)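 Compounds were serially diluted and incubated with enzyme for 10 min. HDAC-Glo I/II substrate/developer was then added, and luminescence read after 40 min at 23 °C. IC50 from four-parameter fits from two independent titrations, mean ± SD.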

Histone deacetylase 2 [4] = target: T1, Histone deacetylase 2; experiment: Inhibition of recombinant human full-length HDAC2 incubated for 10 mins by Glo-luminescence assay; in short: as §1

T1 sequence (Q92769 whole entry): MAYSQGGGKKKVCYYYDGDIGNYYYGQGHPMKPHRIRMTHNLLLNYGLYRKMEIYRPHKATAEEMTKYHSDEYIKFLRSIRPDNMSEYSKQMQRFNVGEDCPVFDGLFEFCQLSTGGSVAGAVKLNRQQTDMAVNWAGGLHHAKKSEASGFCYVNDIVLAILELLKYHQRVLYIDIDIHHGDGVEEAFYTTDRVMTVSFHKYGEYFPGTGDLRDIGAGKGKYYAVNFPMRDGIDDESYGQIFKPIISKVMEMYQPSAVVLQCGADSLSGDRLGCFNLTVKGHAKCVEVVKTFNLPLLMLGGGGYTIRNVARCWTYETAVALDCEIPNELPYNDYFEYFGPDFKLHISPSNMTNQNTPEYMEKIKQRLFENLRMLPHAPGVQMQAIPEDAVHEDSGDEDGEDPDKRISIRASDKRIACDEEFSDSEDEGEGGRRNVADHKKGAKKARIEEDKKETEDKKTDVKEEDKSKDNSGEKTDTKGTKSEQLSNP
Sequence of Histone deacetylase 1 (Q13547 whole entry): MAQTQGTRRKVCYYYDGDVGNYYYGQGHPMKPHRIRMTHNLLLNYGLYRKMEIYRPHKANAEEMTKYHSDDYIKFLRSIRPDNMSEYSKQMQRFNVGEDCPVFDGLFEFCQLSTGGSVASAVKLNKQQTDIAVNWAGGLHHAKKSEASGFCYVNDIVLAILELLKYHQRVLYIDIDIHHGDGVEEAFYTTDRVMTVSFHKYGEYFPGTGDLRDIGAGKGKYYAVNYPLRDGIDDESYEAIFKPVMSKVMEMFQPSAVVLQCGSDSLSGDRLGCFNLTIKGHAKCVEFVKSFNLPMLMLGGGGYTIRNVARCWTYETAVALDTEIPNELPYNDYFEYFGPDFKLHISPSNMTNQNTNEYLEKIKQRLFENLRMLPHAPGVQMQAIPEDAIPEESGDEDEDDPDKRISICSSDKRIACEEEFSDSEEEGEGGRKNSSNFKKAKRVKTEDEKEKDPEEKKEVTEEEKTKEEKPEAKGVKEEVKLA

Row | SMILES | IC50 (Histone deacetylase 1) | inhibition [1] | MTD at 336 h [2] | Activity (DU-145) | IC50 (Histone deacetylase 2 [3]) | IC50 (Histone deacetylase 2 [4])
1 | C/C=C1\NC(=O)[C@H]2CSSCC/C=C/[C@H](CC(=O)N[C@H](C(C)C)C(=O)N2)OC(=O)[C@H](C(C)C)NC1=O [ROMIDEPSIN] | 0.0014 µM | Active | > 200 mg/kg | Active | – | –
2 | O=C(O)CC(O)/C=C/CCSSCC/C=C/C(O)CC(=O)O (stereo unspecified) | – | – | – | – | 28 µM | 140 µM
